High-throughput results from PubChem.
IMP-1 inhibitor – inhibitors of Pseudomonas aeruginosa IMP-1 metallo-beta-lactamase; inhibition, % at 5.6 µM; purified IMP-1, nitrocefin hydrolysis, epi-absorbance fluorescence; AID 1556; 0.45% of 290,000 active;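 active means inhibition above the mean plus 3 SD of all compounds in the same screening run, cut at about 4.5% in these data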
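System: Purified IMP-1 | Read-out basis: Percent enzyme inhibition | Controls: IMP-1 with DMSO as 0%, enzyme-free DMSO as 100% | Replicates: One well per compound | Doses: 5.6 µM nominal single concentration | Detection: Epi-absorbance fluorescence, 480 nm excitation, 530 nm emission | Incubation: 25 °C, 15 min preincubation, 25 min reaction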
core dimer inh – HCV core protein dimerization inhibition; TR-FRET GST/Flag-core106 dimerization, 1536-well; inhibition, % at 5 µM; 0.33% of 300,000 active; AID 1899;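 active means inhibition above the mean of all tested compounds plus 3 SD, set per screening campaign, cut at about 45% in these data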
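Assay system: tagged HCV core106 pair (GST and Flag); medium: KF-containing HEPES buffer, pH 7.45, DTT, CHAPS, BSA; also added: Eu donor and XL665 acceptor anti-tag antibodies; dosing: 5 µM single dose; timing: compound-protein-antibody incubation 4 h at 22.5 °C; signal: TR-FRET 671 and 617 nm emission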
HCV NS3 hel inh – blocks Hepatitis C virus NS3 helicase unwinding | NS3 helicase DNA unwinding, Cy5 molecular beacon fluorescence | inhibition, % at 10.9 µM | 0.56% of 290,000 active | AID 1800;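 active means inhibition above the mean of all tested compounds plus 3 SD, set per campaign, cut at about 35% in these data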
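System: NS3 helicase fragment of HCV / Schedule: 1 h at 25 °C / Control set: DMSO alone as 0% and 110 µM thioflavine S as 100% / Reagent: Cy5/quencher beacon DNA duplex and ATP to start / Technique: Cy5 fluorescence / Replication: singlicate / Evaluation: % inhibition of end-to-start signal ratio versus controls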
VIM-2 inh – blocks Pseudomonas aeruginosa VIM-2 metallo-beta-lactamase | purified VIM-2, nitrocefin hydrolysis, epi-absorbance fluorescence | inhibition, % at 5.6 µM | 0.89% of 290,000 active | AID 1527;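 active means inhibition above the mean of all tested compounds plus 3 SD, cutoff set per screening run, cut at about 7.5% in these data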;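 further: red hydrolysis product quenches plate fluorescence so inhibitors raise well fluorescence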
PHOSPHO1 inh – inhibitors of human PHOSPHO1 phosphatase; Q8TCT1; recombinant PHOSPHO1, absorbance phosphatase assay; inhibition, % at 13.3 µM; 1.1% of 290,000 active; in the data active means inhibition above about 60%
Target sequence (Q8TCT1 whole entry, looked up): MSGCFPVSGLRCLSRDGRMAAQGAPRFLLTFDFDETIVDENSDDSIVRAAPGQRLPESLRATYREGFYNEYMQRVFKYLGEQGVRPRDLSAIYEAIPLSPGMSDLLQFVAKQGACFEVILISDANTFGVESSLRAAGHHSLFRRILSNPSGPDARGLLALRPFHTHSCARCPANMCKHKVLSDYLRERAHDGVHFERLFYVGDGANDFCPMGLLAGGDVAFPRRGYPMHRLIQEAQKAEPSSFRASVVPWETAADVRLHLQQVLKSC
UBC9 SUMO inh – inhibitors of human SUMOylation (UBC9). HTRF SUMOylation assay, SAE1/SAE2 + UBC9, in vitro. 0.36% of 290,000 active. inhibition, % at 35 µM. AID 2006. P63279; in the data active means inhibition above about 50%, passing the limit was not always enough
Target sequence (P63279 whole entry, looked up): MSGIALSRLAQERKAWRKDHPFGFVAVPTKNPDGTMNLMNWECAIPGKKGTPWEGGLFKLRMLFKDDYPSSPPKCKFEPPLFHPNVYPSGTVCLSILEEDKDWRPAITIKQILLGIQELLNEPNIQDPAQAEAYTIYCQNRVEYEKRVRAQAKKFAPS
Of the large screens only hits and unclear results are named; the others gave an inactive call. An excerpt weighted towards active compounds, which were near 3.1% of everything screened.

Cc1ccc(N=Cc2nc(-c3ccc(C)cc3)oc2O)cc1	none (no result: core dimer inh)
COC(=O)c1ccccc1S(=O)(=O)N1CCC(C(=O)OCC(=O)c2ccccc2OC)CC1	none (no result: IMP-1 inhibitor, HCV NS3 hel inh, VIM-2 inh, PHOSPHO1 inh, UBC9 SUMO inh)
CC1=C(C(=O)Nc2cccnc2)C(c2cccnc2)n2nc(-c3cccs3)nc2N1 (stereo unspecified)	PHOSPHO1 inh 62.3
Cc1ccc(-c2csc(N3N=C(c4ccccc4)/C(=C\c4ccc(N(C)C)cc4)C3=O)n2)cc1	core dimer inh 46
O=C(CSC(=S)N1CCCC1)NCC(=O)Nc1ccc(F)c(F)c1	none
COc1ccc(S(=O)(=O)N2Cc3ccccc3CC2C(=O)Nc2ccc3c(c2)OCO3)cc1 (stereo unspecified)	none
Cn1c(-c2ccccc2)c(C(=O)CCl)c2ccccc21	none (no result: core dimer inh)
N=c1oc2ccc3ccccc3c2cc1C(N)=S	none
N#C/C(=C\c1ccccc1O)C(=O)Nc1ccccn1	none
CCOCCCNC(=S)Nc1ccc(S(N)(=O)=O)cc1	PHOSPHO1 inh 87.9
COc1ccc(C2CC(c3ccc(Cl)cc3Cl)n3nc(N)nc3N2)cc1 (stereo unspecified)	none
Cc1cc(Nc2ccc(F)cc2)n2nc(C)nc2n1	VIM-2 inh 9.7
CC(Oc1ccccc1)C(=O)Nc1cccc([N+](=O)[O-])c1 (stereo unspecified)	PHOSPHO1 inh 60.1
Cc1ccc(NC(=S)N2CCN(S(C)(=O)=O)CC2)cc1Cl	none
CC(NC(=O)C1CCC(CNS(=O)(=O)c2ccc3c(c2)C(C)(C)C(=O)N3C)CC1)c1ccccc1 (stereo unspecified)	none
Nc1ccc(Br)c2c1C(=O)c1ccccc1C2=O	VIM-2 inh 10
CCN(CC)CCNC(=O)CCCCn1c(=S)[nH]c2c([nH]c3ccc(OC)cc32)c1=O	PHOSPHO1 inh 95
COc1ccc(CC(=O)Nc2nc(-c3ccncc3)cs2)cc1	IMP-1 inhibitor 6.7
CCOc1ccc(-c2csc(N)c2C(=O)OC)cc1	PHOSPHO1 inh 62
O=C(CCSc1ccccn1)c1ccccc1	none
CC(C)(C)NC(=O)Cc1ccc(S(=O)(=O)N2CCCC2)s1	none
Cc1ccc(NC(=O)CSc2nnc(-c3cccs3)n2Cc2ccco2)cc1	none
COCCCn1c(C(=O)NCCN2CCOCC2)cc2c(=O)n3cccc(C)c3nc21	VIM-2 inh 9.4
COc1ccc(CCN(C)C(=O)c2cnc(C)cn2)cc1OC	none
O=C1NC(=S)SC1=C1CCCC1	PHOSPHO1 inh 71
Cc1ccccc1-n1c(SCC(=O)c2cc(C)n(C)c2C)nnc1-c1ccncc1	PHOSPHO1 inh 93.4
O=C(Nc1nnc(-c2cccs2)s1)c1cccc(F)c1	none
CC(NC(=O)C1C2C=CC(C2)C1C(=O)O)c1ccccc1 (stereo unspecified)	none
CSC1=N/C(=C\c2ccc(C)cc2)C(=O)S1	none
Cc1cc(N=NC(=O)c2ccccc2O)c2ccccc2c1O	PHOSPHO1 inh 70
CCOC(=O)C(CC)Sc1nnc2c3cc(C)ccc3n(C)c2n1 (stereo unspecified)	VIM-2 inh 9.4
Cc1cc(OC(C)C(=O)NCC2CCC(C(=O)O)CC2)c2c(C)cc(=O)oc2c1 (stereo unspecified)	none
CN(C)/C=N/c1nc2nccc(-c3cccc(Cl)c3)n2n1	UBC9 SUMO inh 50
NC(=O)c1sc2nc3c(c(-c4ccco4)c2c1N)CCCC3	none
COc1ccc(C(=O)Oc2ccc3oc(=O)sc3c2)cc1	PHOSPHO1 inh 94
Cc1ccc(Nc2nnc(SCC(=O)NCc3ccco3)s2)cc1	PHOSPHO1 inh 74 (no result: core dimer inh)
CCCCNC(=NCc1cccc(C(F)(F)F)c1)Nc1ccccc1	none
Cc1ccsc1C(=O)NNC(=S)NCC(C)C	none
Cn1nc(C(F)(F)F)c(-c2ccc(Br)cc2)c1NC(=O)Nc1ccc(F)cc1F	none
Cc1ccc(C)c(NC(=S)Nc2cccc3cnccc23)c1	VIM-2 inh 11
Cn1cccc1Cc1nnc(SCC(=O)N2CCN(c3ccccc3)CC2)n1-c1ccc(F)cc1	PHOSPHO1 inh 70
CN1CCN(C(=O)c2ccc3c(Cl)c4c(nc3c2)CCCC4)CC1	VIM-2 inh 10.8
CCOC(=O)C1=C(C)NC(=O)CC1c1cc(OC)c(OC)cc1Br (stereo unspecified)	none
Cc1ccc2c(c1)c1ncnc(N3CCOCC3)c1n2C	VIM-2 inh 7.7
Cc1occc1-c1n[nH]c(=S)n1-c1ccccc1	VIM-2 inh 8.7
Cc1cc(-c2nnc(SCC(=O)Nc3cccc(F)c3)n2N)n[nH]1	none
O=C(Cn1c2ccccc2c(=O)c2ccccc21)N/N=C/c1ccc(N2CCCC2)c([N+](=O)[O-])c1	core dimer inh 51
O=C(CCC(=O)N(CC(=O)NC1CCCC1)Cc1cccs1)Nc1nccs1	none
Cc1cc(S(=O)(=O)N2CCCC(N(C)CCc3ccccn3)C2)c(C)s1 (stereo unspecified)	PHOSPHO1 inh 75
COc1cccc(CN(C(=O)Cc2c[nH]c3ccccc23)C(C(=O)NC2CCCCC2)c2ccc(C)o2)c1 (stereo unspecified)	IMP-1 inhibitor 22
O=C(O)C1C2CCC(C2)C1C(=O)NCCc1ccccc1 (stereo unspecified)	none (no result: PHOSPHO1 inh)
COc1ccc(/C=C(\CC(=O)O)c2nc3ccccc3s2)cc1O	none
Cc1cccc(-c2nc(NCCCN(C)C)c3ccccc3n2)c1	VIM-2 inh 7.8
COc1ccccc1-n1cnnc1SCC(=O)N1CCN(S(=O)(=O)c2ccccc2)CC1	PHOSPHO1 inh 88
COc1cccc(/C=N/NC(=O)c2cc3cc([N+](=O)[O-])ccc3s2)c1O	PHOSPHO1 inh 83
COc1cccc(-c2nc(N3CCN(C)CC3)c3ccccc3n2)c1O	VIM-2 inh 10
Cc1noc(C)c1CN1C(=O)c2ccccc2C1=O	IMP-1 inhibitor 4.8
CCOC(=O)N1CCN(C(=O)CSc2nc(=O)n3ccc(C)cc3n2)CC1	none (no result: IMP-1 inhibitor, HCV NS3 hel inh, VIM-2 inh, PHOSPHO1 inh, UBC9 SUMO inh)
NS(=O)(=O)c1cccc(NC(=O)COC(=O)C2CCN(S(=O)(=O)c3cccs3)CC2)c1	none
CCc1nc(SCC(=O)O)c2c3c(sc2n1)COC(C)(C)C3	VIM-2 inh 8.1 (no result: core dimer inh)
CC1CCN(CCCn2c(=S)[nH]c3ccc(N4CCOCC4)cc3c2=O)CC1	UBC9 SUMO inh 56
CC(=O)c1coc2c1cc(O)c1ccccc12	PHOSPHO1 inh 64.4
